Tests used:
[1] = biological target: T1, Muscarinic acetylcholine receptor M2 (Homo sapiens) (UniProt P08172); assay: Relative efficacy was evaluated on guinea pig heart (rate) at Muscarinic acetylcholine receptor M2; type: functional; settings: Cavia porcellus; target entry is the homologue from another species
T1 sequence (whole entry): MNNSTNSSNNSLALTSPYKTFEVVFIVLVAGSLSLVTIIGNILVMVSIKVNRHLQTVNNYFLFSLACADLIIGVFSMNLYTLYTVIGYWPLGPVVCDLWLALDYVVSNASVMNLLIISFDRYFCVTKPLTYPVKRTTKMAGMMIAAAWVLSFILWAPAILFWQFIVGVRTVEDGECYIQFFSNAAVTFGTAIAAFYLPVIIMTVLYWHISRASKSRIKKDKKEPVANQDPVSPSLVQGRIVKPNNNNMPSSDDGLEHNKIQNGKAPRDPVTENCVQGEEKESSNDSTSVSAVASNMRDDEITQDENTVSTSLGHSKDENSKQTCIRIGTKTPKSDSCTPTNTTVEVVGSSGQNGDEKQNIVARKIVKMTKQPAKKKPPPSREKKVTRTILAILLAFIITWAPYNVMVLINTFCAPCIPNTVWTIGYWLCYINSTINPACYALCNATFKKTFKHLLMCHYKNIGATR
Outline: (§1)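 Dissociation constants and relative efficacies derived from guinea pig tissue agonist responses by the Furchgott and Bursztyn method.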

[2] = biological target: Muscarinic acetylcholine receptor M3 (Cavia porcellus) (UniProt Q8VH26); assay: Muscarinic potency was evaluated on guinea pig ileum at Muscarinic acetylcholine receptor M3 (expressed as -logED50); type: functional, tissue-based
Chain of Muscarinic acetylcholine receptor M3 (Cavia porcellus) (Q8VH26 1-587): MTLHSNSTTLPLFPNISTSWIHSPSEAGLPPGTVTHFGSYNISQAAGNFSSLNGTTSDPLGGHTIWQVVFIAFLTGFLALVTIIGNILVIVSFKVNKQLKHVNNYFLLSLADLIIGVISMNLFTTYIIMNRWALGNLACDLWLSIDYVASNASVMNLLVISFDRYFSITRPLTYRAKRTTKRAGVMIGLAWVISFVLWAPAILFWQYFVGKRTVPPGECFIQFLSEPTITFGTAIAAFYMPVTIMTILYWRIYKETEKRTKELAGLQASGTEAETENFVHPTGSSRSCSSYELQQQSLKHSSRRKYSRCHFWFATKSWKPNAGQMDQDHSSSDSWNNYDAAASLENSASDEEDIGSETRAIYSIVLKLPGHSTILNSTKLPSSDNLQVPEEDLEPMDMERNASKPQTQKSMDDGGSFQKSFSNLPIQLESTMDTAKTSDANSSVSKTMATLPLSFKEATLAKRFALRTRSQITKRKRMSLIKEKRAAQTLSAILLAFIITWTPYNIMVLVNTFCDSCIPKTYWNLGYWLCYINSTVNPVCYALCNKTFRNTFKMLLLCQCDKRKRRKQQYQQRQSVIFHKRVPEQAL
Outline: (§2)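 Isolated guinea pig tissues in PSS. Responses are expressed as a percentage of the maximal response in the control curve. Potency is given as pD₂ (−log ED₅₀, the agonist concentration producing 50% of maximal contraction). […] Parallel tissues received only (±)-muscarine to check sensitivity. 6–10 observations, mean ± SEM.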

[3] = organism: Cavia porcellus; assay: Dissociation constant was evaluated on guinea pig bladder at M3 muscarinic receptor; outline: as §1
[4] = biological target: Muscarinic acetylcholine receptor M3 (Cavia porcellus) (UniProt Q8VH26); assay: Relative efficacy was evaluated on guinea pig ileum at Muscarinic acetylcholine receptor M3; type: functional, tissue-based; outline: as §1
[5] = biological target: T2, Muscarinic acetylcholine receptor M1 (Rattus norvegicus) (UniProt P08482); assay: Muscarinic potency was evaluated at ganglionic Muscarinic acetylcholine receptor M1 mediating Tachycardia in the pithed rat (Increase in heart rate)
T2 sequence (whole entry): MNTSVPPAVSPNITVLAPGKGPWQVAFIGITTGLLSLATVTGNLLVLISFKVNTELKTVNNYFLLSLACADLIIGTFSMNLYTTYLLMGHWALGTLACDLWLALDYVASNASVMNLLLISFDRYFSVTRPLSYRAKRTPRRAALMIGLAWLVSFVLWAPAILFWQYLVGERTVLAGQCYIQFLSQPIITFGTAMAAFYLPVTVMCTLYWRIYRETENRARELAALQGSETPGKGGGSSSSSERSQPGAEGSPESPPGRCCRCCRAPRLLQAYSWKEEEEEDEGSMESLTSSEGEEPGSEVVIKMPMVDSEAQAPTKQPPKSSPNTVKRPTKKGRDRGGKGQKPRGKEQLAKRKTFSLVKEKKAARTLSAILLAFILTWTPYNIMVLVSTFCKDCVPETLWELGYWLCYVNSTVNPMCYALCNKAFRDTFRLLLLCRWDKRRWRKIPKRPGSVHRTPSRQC
Outline: (§3)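 Pithed rats, artificially respired at 60 cycles/min, 1 mL/100 g, and equilibrated ≥30 min until heart rate was stable (basal 300 ± 8 beats/min). Agonists in 0.9% saline given iv at 0.1 mL/100 g, with full recovery between single doses. Heart rate measured from the carotid pressure pulse. ED₅₀ read graphically from dose–response curves. 5–9 observations, mean ± SEM.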

[6] = biological target: Muscarinic acetylcholine receptor M3 (Cavia porcellus) (UniProt Q8VH26); assay: Muscarinic potency was evaluated on guinea pig bladder at Muscarinic acetylcholine receptor M3 (expressed as -logED50); type: functional; outline: as §2
[7] = biological target: T1, Muscarinic acetylcholine receptor M2 (Homo sapiens); assay: Relative efficacy was evaluated on guinea pig heart (force) at Muscarinic acetylcholine receptor M2; type: functional; settings: Cavia porcellus; target entry is the homologue from another species; outline: as §1
[8] = biological target: Muscarinic acetylcholine receptor M3 (Cavia porcellus) (UniProt Q8VH26); assay: Relative efficacy was evaluated on guinea pig bladder at Muscarinic acetylcholine receptor M3; type: functional; outline: as §1
[9] = tested on: Muscarinic acetylcholine receptor M2 (Cavia porcellus); assay: Muscarinic potency was evaluated on guinea pig heart (force) at Muscarinic acetylcholine receptor M2 (expressed as -logED50)
[10] = organism: Cavia porcellus; assay: Dissociation constant was evaluated on guinea pig heart (force) at M2 muscarinic receptor; outline: as §1
[11] = tested on: Muscarinic acetylcholine receptor M2 (Cavia porcellus); assay: Muscarinic potency was evaluated on guinea pig heart (rate) at Muscarinic acetylcholine receptor M2
[12] = organism: Cavia porcellus; assay: Dissociation constant was evaluated on guinea pig heart (rate) at M2 muscarinic receptor; outline: as §1
[13] = biological target: Muscarinic acetylcholine receptor M3 (Cavia porcellus) (UniProt Q8VH26); assay: Intrinsic adtivitiy was measured by the ratio between the maximum response and the maximum response of muscarine in guinea pig bladder at Muscarinic acetylcholine receptor M3; type: functional; outline: as §2
[14] = organism: Cavia porcellus; assay: Dissociation constant was evaluated on guinea pig ileum at M3 muscarinic receptor; outline: as §1
[15] = tested on: Muscarinic acetylcholine receptor M2 (Cavia porcellus); assay: Intrinsic activity was measured as the ratio between the maximum response and the maximum response of muscarine in guinea pig heart at Muscarinic acetylcholine receptor M2
[16] = biological target: T3, Muscarinic acetylcholine receptor M2 (Rattus norvegicus) (UniProt P10980); assay: Muscarinic potency was evaluated at cardiac Muscarinic acetylcholine receptor M2 mediating Bradycardia in the pithed rat (Decrease in heart rate); type: functional; outline: as §3
T3 sequence (whole entry): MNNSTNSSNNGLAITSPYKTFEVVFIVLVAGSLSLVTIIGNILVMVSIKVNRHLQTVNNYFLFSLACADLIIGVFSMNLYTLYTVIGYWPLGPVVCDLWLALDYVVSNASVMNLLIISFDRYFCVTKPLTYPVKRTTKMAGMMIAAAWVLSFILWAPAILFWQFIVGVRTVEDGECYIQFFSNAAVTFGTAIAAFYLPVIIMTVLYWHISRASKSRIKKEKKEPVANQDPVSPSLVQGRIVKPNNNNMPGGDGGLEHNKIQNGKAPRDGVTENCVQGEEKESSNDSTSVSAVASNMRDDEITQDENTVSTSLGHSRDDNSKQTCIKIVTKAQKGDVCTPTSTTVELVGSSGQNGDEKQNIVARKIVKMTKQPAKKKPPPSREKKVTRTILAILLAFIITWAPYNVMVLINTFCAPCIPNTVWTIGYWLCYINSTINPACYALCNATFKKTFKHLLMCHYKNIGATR

[17] = biological target: Muscarinic acetylcholine receptor M3 (Cavia porcellus) (UniProt Q8VH26); assay: Intrinsic adtivitiy was measured by the ratio between the maximum response and the maximum response of muscarine in guinea pig ileum at Muscarinic acetylcholine receptor M3; type: functional, tissue-based; outline: as §2

SMILES	Relative efficacy [1]	pD2 [2]	-Log Kd [3]	Relative efficacy [4]	ED50 [5] [mg/kg]	pD2 [6]	Relative efficacy [7]	Relative efficacy [8]	pD2 [9]	-Log Kd [10]	-Log ED50 [11]	-Log Kd [12]	Intrinsic activity [13]	-Log Kd [14]	Intrinsic activity [15]	ED50 [16] [mg/kg]	Intrinsic activity [17]
C[C@H]1O[C@@H](C[N+](C)(C)C)CC1(F)F	10	5.53	3.71	0.8	0.1	3.82	1.3	0.2	5.76	3.64	6.31	3.48	0.95	4.47	0.97	0.274	0.98
C[C@H]1O[C@H](C[N+](C)(C)C)CC1(F)F	–	4.85	–	–	–	3.95	–	–	5.77	–	–	–	0.67	–	0.98	–	0.99
C[C@@H]1O[C@H](C[N+](C)(C)C)C[C@H]1F	0.2	7.36	4.39	3	0.0045	5.66	1.2	1.5	6.73	4.67	6.87	5.77	0.88	5.72	0.98	0.0235	0.95
C[C@@H]1O[C@@H](C[N+](C)(C)C)CC1(F)F	–	5.33	–	–	–	4.16	–	–	6.28	–	–	–	1	–	1	–	0.97
C[C@@H]1O[C@H](C[N+](C)(C)C)C[C@H]1O (racemic) [MUSCARINE]	–	7.1	4.62	–	–	5.69	–	–	–	–	–	–	–	5.95	–	–	1
C[C@@H]1O[C@H](C[N+](C)(C)C)CC1(F)F	23	5.8	4.4	0.9	0.05	5.23	1.6	0.6	6.56	4.37	6.58	3.39	0.83	4.7	1	0.14	0.99

Reference: ChEMBL document CHEMBL1129984, “Synthesis and pharmacological characterization of enantiomerically pure muscarinic agonists: difluoromuscarines” (J Med Chem, 1997)
